How the values were obtained:
Format in all cases: functional
SNB-19 = test: Growth inhibition of human SNB19 cells at 10 uM after 48 hrs by coulter counting; conditions: SNB-19, 48 h, read-out: GI
How it was run: (§1)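 Single-dose primary screen across the full NCI 60-cell-line panel. Stocks were made in DMSO and diluted in PBS to a final DMSO below 1%. Cultures at 6 × 10⁴ cells/ml were run in duplicate wells alongside PBS/DMSO vehicle controls at 37 °C in humidified 5% CO₂. Data were expressed as percent growth of treated cells.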

TK-10 = test: Growth inhibition of human TK10 cells at 10 uM after 48 hrs by coulter counting; conditions: TK-10, 48 h, read-out: GI
How it was run: (§2)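 Single-dose screen in the NCI 60 human tumor cell line panel (nine subpanels). Compounds dissolved in DMSO and diluted in phosphate buffered saline, keeping final DMSO below 1%. Added in duplicate wells to cells at 6 × 10⁴ cells/ml. Controls held PBS and DMSO at matching dilutions. Incubated at 37 °C, humidified, 5% CO₂. Reported as percent growth of treated cells.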

SK-MEL-5 = test: Growth inhibition of human SK-MEL-5 cells at 10 uM after 48 hrs by coulter counting; conditions: SK-MEL-5, 48 h, read-out: GI; how it was run: as §1
NCI-H226 = test: Growth inhibition of human NCI-H226 cells at 10 uM after 48 hrs by coulter counting; conditions: NCI-H226, 48 h, read-out: GI; how it was run: as §1
HCT-15 = test: Growth inhibition of human HCT15 cells at 10 uM after 48 hrs by coulter counting; conditions: HCT-15, 48 h, read-out: GI; how it was run: as §1
KM12 = test: Growth inhibition of human KM12 cells at 10 uM after 48 hrs by coulter counting; conditions: KM12, 48 h, read-out: GI; how it was run: as §1
T47D = test: Growth inhibition of human T47D cells at 10 uM after 48 hrs by coulter counting; conditions: read-out: GI; how it was run: as §2
K562 = test: Growth inhibition of human K562 cells at 10 uM after 48 hrs by coulter counting; conditions: K562, 48 h, read-out: GI; how it was run: as §1
MOLT-4 = test: Growth inhibition of human MOLT4 cells at 10 uM after 48 hrs by coulter counting; conditions: MOLT-4, 48 h, read-out: GI; how it was run: as §1
UACC-62 = test: Growth inhibition of human UACC62 cells at 10 uM after 48 hrs by coulter counting; conditions: UACC-62, 48 h, read-out: GI; how it was run: as §2
M14 = test: Growth inhibition of human M14 cells at 10 uM after 48 hrs by coulter counting; conditions: M14, 48 h, read-out: GI; how it was run: as §1
CAKI-1 = test: Growth inhibition of human Caki1 cells at 10 uM after 48 hrs by coulter counting; conditions: CAKI-1, 48 h, read-out: GI; how it was run: as §1
A549 = test: Growth inhibition of human A549 cells at 10 uM after 48 hrs by coulter counting; conditions: A549, 48 h, read-out: GI; how it was run: as §1
HCT-116 = test: Growth inhibition of human HCT116 cells at 10 uM after 48 hrs by coulter counting; conditions: HCT-116, 48 h, read-out: GI; how it was run: as §1
HT-29 = test: Growth inhibition of human HT-29 cells at 10 uM after 48 hrs by coulter counting; conditions: HT-29, 48 h, read-out: GI; how it was run: as §1
SF-268 = test: Growth inhibition of human SF268 cells at 10 uM after 48 hrs by coulter counting; conditions: SF-268, 48 h, read-out: GI; how it was run: as §1
CCRF-CEM = test: Growth inhibition of human CCRF-CEM cells at 10 uM after 48 hrs by coulter counting; conditions: read-out: GI; how it was run: as §1
UO-31 = test: Growth inhibition of human UO31 cells at 10 uM after 48 hrs by coulter counting; conditions: UO-31, 48 h, read-out: GI; how it was run: as §2
DU-145 = test: Growth inhibition of human DU145 cells at 10 uM after 48 hrs by coulter counting; conditions: DU-145, 48 h, read-out: GI; how it was run: as §1
SF-295 = test: Growth inhibition of human SF295 cells at 10 uM after 48 hrs by coulter counting; conditions: SF-295, 48 h, read-out: GI; how it was run: as §1
OVCAR-8 = test: Growth inhibition of human OVCAR8 cells at 10 uM after 48 hrs by coulter counting; conditions: OVCAR-8, 48 h, read-out: GI; how it was run: as §1
EKVX = test: Growth inhibition of human EKVX cells at 10 uM after 48 hrs by coulter counting; conditions: read-out: GI; how it was run: as §1
UACC-257 = test: Growth inhibition of human UACC257 cells at 10 uM after 48 hrs by coulter counting; conditions: UACC-257, 48 h, read-out: GI; how it was run: as §2
NCI-H522 = test: Growth inhibition of human NCI-H522 cells at 10 uM after 48 hrs by coulter counting; conditions: NCI-H522, 48 h, read-out: GI; how it was run: as §1
MDA-MB-435 = test: Growth inhibition of human MDA-MB-435 cells at 10 uM after 48 hrs by coulter counting; conditions: MDA-MB-435, 48 h, read-out: GI; how it was run: as §1
NCI-H23 = test: Growth inhibition of human NCI-H23 cells at 10 uM after 48 hrs by coulter counting; conditions: NCI-H23, 48 h, read-out: GI; how it was run: as §1
SN12C = test: Growth inhibition of human SN12C cells at 10 uM after 48 hrs by coulter counting; conditions: read-out: GI; how it was run: as §1
ACHN = test: Growth inhibition of human ACHN cells at 10 uM after 48 hrs by coulter counting; conditions: read-out: GI; how it was run: as §1
SK-MEL-2 = test: Growth inhibition of human SK-MEL-2 cells at 10 uM after 48 hrs by coulter counting; conditions: SK-MEL-2, 48 h, read-out: GI; how it was run: as §1
786-0 = test: Growth inhibition of human 786-0 cells at 10 uM after 48 hrs by coulter counting; conditions: 786-0, 48 h, read-out: GI; how it was run: as §1
NCI/ADR-RES = test: Growth inhibition of human NCI/ADR-RES cells at 10 uM after 48 hrs by coulter counting; conditions: read-out: GI; how it was run: as §1
BT-549 = test: Growth inhibition of human BT549 cells at 10 uM after 48 hrs by coulter counting; conditions: BT-549, 48 h, read-out: GI; how it was run: as §1
U-251 = test: Growth inhibition of human U251 cells at 10 uM after 48 hrs by coulter counting; conditions: U-251, 48 h, read-out: GI; how it was run: as §2
A498 = test: Growth inhibition of human A498 cells at 10 uM after 48 hrs by coulter counting; conditions: A498, 48 h, read-out: GI; how it was run: as §1
NCI-H460 = test: Growth inhibition of human NCI-H460 cells at 10 uM after 48 hrs by coulter counting; conditions: NCI-H460, 48 h, read-out: GI; how it was run: as §1
RPMI-8226 = test: Growth inhibition of human RPMI8226 cells at 10 uM after 48 hrs by coulter counting; conditions: RPMI-8226, 48 h, read-out: GI; how it was run: as §1
[1] = Growth inhibition of human NCI-322M cells at 10 uM after 48 hrs by coulter counting; conditions: read-out: GI; how it was run: as §1
MCF7 = test: Growth inhibition of human MCF7 cells at 10 uM after 48 hrs by coulter counting; conditions: MCF7, 48 h, read-out: GI; how it was run: as §1
LOX IMVI = test: Growth inhibition of human LOXIMVI cells at 10 uM after 48 hrs by coulter counting; conditions: read-out: GI; how it was run: as §1
SNB-75 = test: Growth inhibition of human SNB75 cells at 10 uM after 48 hrs by coulter counting; conditions: SNB-75, 48 h, read-out: GI; how it was run: as §1
SK-MEL-28 = test: Growth inhibition of human SK-MEL-28 cells at 10 uM after 48 hrs by coulter counting; conditions: SK-MEL-28, 48 h, read-out: GI; how it was run: as §1
HOP-62 = test: Growth inhibition of human HOP62 cells at 10 uM after 48 hrs by coulter counting; conditions: HOP-62, 48 h, read-out: GI; how it was run: as §1
HL-60(TB) = test: Growth inhibition of human HL-60(TB) cells at 10 uM after 48 hrs by coulter counting; conditions: HL-60, 48 h, read-out: GI
How it was run: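 Test compound was dissolved in DMSO and diluted in phosphate-buffered saline to a final DMSO level below 1%. Dilutions were plated in duplicate with cell culture at 6 × 10⁴ cells/ml. Vehicle controls held PBS and DMSO at matching dilutions. Incubation was at 37 °C, humidified, under 5% CO₂. Data were reported as percent growth of treated cells.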

OVCAR-4 = test: Growth inhibition of human OVCAR4 cells at 10 uM after 48 hrs by coulter counting; conditions: OVCAR-4, 48 h, read-out: GI; how it was run: as §1
HCC 2998 = test: Growth inhibition of human HCC2998 cells at 10 uM after 48 hrs by coulter counting; conditions: HCC 2998, 48 h, read-out: GI; how it was run: as §1
SF-539 = test: Growth inhibition of human SF539 cells at 10 uM after 48 hrs by coulter counting; conditions: SF-539, 48 h, read-out: GI; how it was run: as §1
IGROV-1 = test: Growth inhibition of human IGROV1 cells at 10 uM after 48 hrs by coulter counting; conditions: IGROV-1, 48 h, read-out: GI; how it was run: as §1

Measured: inhibition of growth at 10 µM

CCN1CC2=C(N=C3SC=CN3C2c2cccs2)/C(=C/c2cccs2)C1 (stereo not drawn)
14.2%: SNB-75
11.4%: T47D
21.6%: A498
26.2%: UO-31
not listed: OVCAR-4 | HCC 2998 | SF-539 | IGROV-1
> 10%: all other assays above

CCN1CC2=C(N=C3SC=C(C)N3C2c2cccs2)/C(=C/c2cccs2)C1 (stereo not drawn)
17.7%: EKVX
13.6%: SNB-75
21.8%: UO-31
not listed: OVCAR-4 | HCC 2998 | SF-539 | IGROV-1
> 10%: all other assays above

CC1=CSC2=NC3=C(CCC/C3=C\c3ccccc3)C(c3ccccc3)N12 (stereo not drawn)
11.4%: CAKI-1
28.8%: UO-31
13.8%: K562
13.3%: SNB-75
11.2%: NCI-H226
not listed: TK-10 | HCT-15 | OVCAR-8 | SN12C | 786-0
> 10%: all other assays above

From ChEMBL document CHEMBL1926614, “Substituted thiazoles V. synthesis and antitumor activity of novel thiazolo[2,3-b]quinazoline and pyrido[4,3-d]thiazolo[3,2-a]pyrimidine analogues” (2012)
